Here are results for 13 molecules from ChEMBL document CHEMBL1142725, “Synthesis and discovery of pyrazine-pyridine biheteroaryl as a novel series of potent vascular endothelial growth factor receptor-2 inhibitors” (J Med Chem, 2005).

Assay [1] deals with Cyclin-dependent kinase 1 (Homo sapiens, UniProt P06493). Put plainly: Inhibition of human cyclin-dependent kinase 1.
Assay [2] concerns the target Vascular endothelial growth factor receptor 2 (Homo sapiens, UniProt P35968). Put plainly: Inhibition of human vascular endothelial growth factor receptor 2.
Assay [3] deals with Cyclin-dependent kinase 4 (Homo sapiens, UniProt P11802). Put plainly: Inhibition of cyclin-dependent kinase 4.
The target of assay [4] is Vascular endothelial growth factor receptor (Homo sapiens, UniProt P17948+P35916+P35968). Put plainly: Inhibition of VEGF-stimulated human umbilical vein endothelial cell proliferation. Type of assay: functional, cell-based. The essentials:
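HUVEC trypsinized and seeded in F-12K with 0.2% heat-inactivated FBS, stimulated with 2 ng/well VEGF with or without compound. BrdU added 24 h after VEGF, then incubated another 20-24 h. Incorporation read by BrdU cell-proliferation ELISA.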

The target in assay [5] is Protein kinase C beta type (Homo sapiens, UniProt P05771). Put plainly: Inhibition of protein kinase C beta 2.
A further assay concerns HeLa. As to the kind of experiment: Inhibitory concentration against Proliferation of HeLa cells (cervical adenocarcinoma). The class given is functional, cell-based. The note with it: Homo sapiens. In a few lines:
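HeLa cells grown in MEM with 0.1 mM nonessential amino acids, 1 mM pyruvate, 2 mM L-glutamine and 10% FCS at 37 °C, 5% CO2. Seeded in scintillating microplates in complete medium and incubated 24 h. Compound added for 24 h, then 0.2 µCi methyl-[14C]thymidine per well for a further 24 h.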

Assay [6] has as its target Protein kinase C gamma type (Homo sapiens, UniProt P05129). As to the kind of experiment: Inhibition of protein kinase C gamma.
Assay [7] has as its target Mitogen-activated protein kinase 1 (Homo sapiens, UniProt P28482). Put plainly: Inhibition of mitogen activated protein kinase (ERK2).
The target in the next assay is Casein kinase II (Homo sapiens, UniProt P19784+P67870+P68400). Put plainly: Inhibition of casein kinase II. The class given is protein-complex assay.
Assay [8] concerns the target cAMP-dependent protein kinase (PKA) (Homo sapiens, UniProt P22694+P17612+P22612). As to the kind of experiment: Inhibition of protein kinase A. The class given is protein assay.
For assay [9], the target named is Fibroblast growth factor receptor 2 (Homo sapiens, UniProt P21802). As to the kind of experiment: Inhibition of fibroblast growth factor receptor 2.
Fibroblast growth factor receptor 2, sequence (P21802 whole entry): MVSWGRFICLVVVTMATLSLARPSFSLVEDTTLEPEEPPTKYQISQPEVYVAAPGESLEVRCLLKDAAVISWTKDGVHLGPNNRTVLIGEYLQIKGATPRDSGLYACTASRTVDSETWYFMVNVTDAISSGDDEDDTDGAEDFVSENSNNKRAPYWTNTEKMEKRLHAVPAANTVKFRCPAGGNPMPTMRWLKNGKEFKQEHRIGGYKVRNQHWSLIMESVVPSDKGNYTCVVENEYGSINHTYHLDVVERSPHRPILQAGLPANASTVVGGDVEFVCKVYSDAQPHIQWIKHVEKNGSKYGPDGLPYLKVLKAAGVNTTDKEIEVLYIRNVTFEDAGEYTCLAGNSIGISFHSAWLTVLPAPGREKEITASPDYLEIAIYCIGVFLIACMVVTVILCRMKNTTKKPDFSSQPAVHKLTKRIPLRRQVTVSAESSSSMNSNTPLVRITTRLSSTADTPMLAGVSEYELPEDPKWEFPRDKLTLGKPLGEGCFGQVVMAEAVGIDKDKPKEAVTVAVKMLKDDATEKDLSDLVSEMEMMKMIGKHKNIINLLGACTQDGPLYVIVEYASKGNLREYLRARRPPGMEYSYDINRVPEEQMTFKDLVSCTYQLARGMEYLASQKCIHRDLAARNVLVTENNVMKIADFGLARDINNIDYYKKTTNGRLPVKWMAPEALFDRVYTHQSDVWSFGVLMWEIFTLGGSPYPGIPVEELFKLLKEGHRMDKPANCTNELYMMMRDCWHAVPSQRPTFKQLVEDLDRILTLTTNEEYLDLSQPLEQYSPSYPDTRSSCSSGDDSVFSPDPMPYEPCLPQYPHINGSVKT

Vascular endothelial growth factor receptor 2, sequence (P35968 whole entry): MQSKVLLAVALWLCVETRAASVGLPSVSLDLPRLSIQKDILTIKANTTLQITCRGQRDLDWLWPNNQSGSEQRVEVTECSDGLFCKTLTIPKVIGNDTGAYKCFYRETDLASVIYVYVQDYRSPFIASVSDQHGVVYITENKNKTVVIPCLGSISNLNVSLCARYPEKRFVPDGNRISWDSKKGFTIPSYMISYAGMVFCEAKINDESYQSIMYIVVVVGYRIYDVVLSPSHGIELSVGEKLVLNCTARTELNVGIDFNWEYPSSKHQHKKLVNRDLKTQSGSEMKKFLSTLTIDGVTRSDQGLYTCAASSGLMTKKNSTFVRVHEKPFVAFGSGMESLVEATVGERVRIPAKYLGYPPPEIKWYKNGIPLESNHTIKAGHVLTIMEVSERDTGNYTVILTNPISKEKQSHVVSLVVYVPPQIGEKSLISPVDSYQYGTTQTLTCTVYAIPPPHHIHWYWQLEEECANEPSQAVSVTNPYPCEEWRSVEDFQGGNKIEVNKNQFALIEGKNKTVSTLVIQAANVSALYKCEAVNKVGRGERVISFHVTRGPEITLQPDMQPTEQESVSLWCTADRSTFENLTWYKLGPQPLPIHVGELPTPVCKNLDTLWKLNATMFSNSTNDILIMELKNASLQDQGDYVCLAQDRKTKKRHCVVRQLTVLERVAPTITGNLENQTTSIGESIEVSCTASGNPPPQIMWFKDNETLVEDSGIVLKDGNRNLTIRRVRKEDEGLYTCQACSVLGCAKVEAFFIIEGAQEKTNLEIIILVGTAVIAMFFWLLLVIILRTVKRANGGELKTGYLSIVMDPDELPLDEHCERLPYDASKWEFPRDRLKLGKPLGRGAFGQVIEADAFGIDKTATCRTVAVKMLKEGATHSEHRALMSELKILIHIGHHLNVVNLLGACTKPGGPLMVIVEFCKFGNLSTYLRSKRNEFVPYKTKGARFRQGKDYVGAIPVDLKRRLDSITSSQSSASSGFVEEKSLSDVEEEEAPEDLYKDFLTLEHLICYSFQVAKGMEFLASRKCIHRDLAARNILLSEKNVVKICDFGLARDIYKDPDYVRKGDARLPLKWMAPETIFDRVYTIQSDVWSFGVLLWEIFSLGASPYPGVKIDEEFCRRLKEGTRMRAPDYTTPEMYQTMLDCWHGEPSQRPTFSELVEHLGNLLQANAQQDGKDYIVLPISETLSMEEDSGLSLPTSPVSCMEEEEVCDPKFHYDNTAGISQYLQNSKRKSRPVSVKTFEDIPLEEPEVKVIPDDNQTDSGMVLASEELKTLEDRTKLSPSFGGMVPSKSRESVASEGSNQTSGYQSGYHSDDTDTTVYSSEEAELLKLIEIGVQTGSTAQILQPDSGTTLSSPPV
Cyclin-dependent kinase 1, sequence (P06493 whole entry): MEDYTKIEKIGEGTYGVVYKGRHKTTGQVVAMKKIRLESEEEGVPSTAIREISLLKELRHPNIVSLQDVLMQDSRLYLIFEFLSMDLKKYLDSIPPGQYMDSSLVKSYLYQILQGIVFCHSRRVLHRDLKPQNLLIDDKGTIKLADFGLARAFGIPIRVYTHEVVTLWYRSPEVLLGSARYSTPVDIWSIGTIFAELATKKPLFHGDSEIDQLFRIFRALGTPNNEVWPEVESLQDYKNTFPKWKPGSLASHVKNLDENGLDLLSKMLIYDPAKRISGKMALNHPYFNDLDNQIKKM
Protein kinase C beta type, sequence (P05771 whole entry): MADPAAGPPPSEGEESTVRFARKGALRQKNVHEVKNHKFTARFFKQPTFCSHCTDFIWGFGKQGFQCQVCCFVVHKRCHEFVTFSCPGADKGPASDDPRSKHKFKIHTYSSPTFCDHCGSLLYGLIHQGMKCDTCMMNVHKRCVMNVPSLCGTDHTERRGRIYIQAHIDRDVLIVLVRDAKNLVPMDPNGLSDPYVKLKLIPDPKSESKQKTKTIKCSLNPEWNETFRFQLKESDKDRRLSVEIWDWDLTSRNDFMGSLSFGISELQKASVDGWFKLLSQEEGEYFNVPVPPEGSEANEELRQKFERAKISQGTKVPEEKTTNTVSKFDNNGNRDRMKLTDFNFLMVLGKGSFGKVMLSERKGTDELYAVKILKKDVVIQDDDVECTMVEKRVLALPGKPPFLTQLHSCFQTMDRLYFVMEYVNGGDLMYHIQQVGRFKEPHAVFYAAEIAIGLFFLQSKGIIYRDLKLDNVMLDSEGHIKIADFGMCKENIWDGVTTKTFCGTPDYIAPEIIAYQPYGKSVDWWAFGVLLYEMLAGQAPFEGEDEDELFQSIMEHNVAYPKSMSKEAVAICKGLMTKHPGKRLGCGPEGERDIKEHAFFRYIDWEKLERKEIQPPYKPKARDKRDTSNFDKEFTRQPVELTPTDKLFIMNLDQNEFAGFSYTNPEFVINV
Casein kinase II, sequence (P67870 whole entry): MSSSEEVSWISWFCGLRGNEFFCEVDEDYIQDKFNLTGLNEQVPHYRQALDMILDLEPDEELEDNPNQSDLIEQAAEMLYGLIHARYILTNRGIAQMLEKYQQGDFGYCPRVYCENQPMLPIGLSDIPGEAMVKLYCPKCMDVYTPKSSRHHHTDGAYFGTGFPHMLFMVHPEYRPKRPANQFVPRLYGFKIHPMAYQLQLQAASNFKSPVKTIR
Casein kinase II, sequence (P68400 whole entry): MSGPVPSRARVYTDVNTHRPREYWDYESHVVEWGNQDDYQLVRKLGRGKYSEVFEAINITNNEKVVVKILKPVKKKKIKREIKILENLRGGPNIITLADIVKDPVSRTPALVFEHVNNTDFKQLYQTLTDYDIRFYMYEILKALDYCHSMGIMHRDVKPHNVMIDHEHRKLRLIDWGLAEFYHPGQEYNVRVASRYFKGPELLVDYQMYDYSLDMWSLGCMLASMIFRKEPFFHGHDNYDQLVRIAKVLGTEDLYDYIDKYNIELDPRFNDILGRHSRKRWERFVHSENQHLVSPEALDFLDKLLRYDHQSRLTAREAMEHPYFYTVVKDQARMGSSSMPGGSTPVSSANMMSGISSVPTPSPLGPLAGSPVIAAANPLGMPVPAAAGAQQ
Casein kinase II, sequence (P19784 whole entry): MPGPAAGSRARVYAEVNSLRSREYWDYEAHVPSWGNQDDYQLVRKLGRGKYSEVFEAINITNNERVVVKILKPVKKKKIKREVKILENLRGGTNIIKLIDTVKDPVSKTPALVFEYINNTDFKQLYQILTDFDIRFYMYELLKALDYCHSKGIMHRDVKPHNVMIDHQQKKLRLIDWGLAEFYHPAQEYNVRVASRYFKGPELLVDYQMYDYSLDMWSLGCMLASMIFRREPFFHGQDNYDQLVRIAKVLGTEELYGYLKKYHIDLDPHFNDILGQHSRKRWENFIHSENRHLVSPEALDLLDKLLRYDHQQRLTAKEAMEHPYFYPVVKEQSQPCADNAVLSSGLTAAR

The IC50 is the point on the concentration scale where inhibition reaches its midpoint. A higher IC50 goes with weaker potency in that assay. With `OCCCNc1ccc(-c2ncncc2Nc2cccc(Cl)c2)cn1`, the IC50 in assay [1] and in [2] was more than 10000 nM each time.

Regarding `OCCCNc1cncc(-c2cnc(Nc3cccc(Cl)c3)cn2)c1`, the IC50 in [1] and in assay [2] was more than 10000 nM throughout.

For `OCCCNc1cc(-c2cncc(Nc3cccc(Cl)c3)n2)ccn1`, the IC50 in assay [1] and in assay [2] was 500 nM throughout.

For `OCCCNc1cncc(-c2cncc(Nc3cccc(Cl)c3)n2)n1`, the IC50 in assay [1] is more than 10000 nM; in [2] it was 497 nM.

For the molecule `OCCCNc1cncc(-c2cncc(Nc3cccc(Cl)c3)n2)c1`, the IC50 is more than 10000 nM in assay [3]; 5 nM in [4]; more than 10000 nM in assay [5]; 84 nM in [2]; more than 10000 nM with HeLa; more than 10000 nM in assay [6]. Further, the IC50 in assay [7] is more than 10000 nM; on Casein kinase II it was more than 10000 nM; in assay [8], more than 10000 nM; in [9], 210 nM.

As for `OCCCNc1cc(-c2ccnc(Nc3cccc(Cl)c3)n2)ccn1`, in assay [1], the 50% inhibitory concentration (IC50) came out at 17 nM.

Regarding `OCCCNc1cnccc1-c1cncc(Nc2cccc(Cl)c2)n1`, the IC50 in assay [1] stood at 2220 nM; in [2], 761 nM.

On to `OCCCNc1cncc(-c2ncc(Nc3cccc(Cl)c3)cn2)c1`, for which the IC50 in [1] and in assay [2] was more than 10000 nM in each case.

`OCCCNc1cncc(-c2cc(Nc3cccc(Cl)c3)ncn2)c1`: the IC50 in [1] is 2400 nM; in assay [2], more than 10000 nM.

In the case of `OCCCNc1ncc(-c2cncc(Nc3cccc(Cl)c3)n2)o1`, the IC50 was more than 10000 nM in assay [1] and 2110 nM in assay [2].

On to `OCCCNc1ccc(-c2cncc(Nc3cccc(Cl)c3)n2)nc1`, for which the IC50 in assay [1] and in [2] was more than 10000 nM throughout.

For `OCCCNc1cccc(-c2cncc(Nc3cccc(Cl)c3)n2)n1`, the IC50 in [1] and in assay [2] was more than 10000 nM throughout.

With `OCCCNc1ncc(-c2cncc(Nc3cccc(Cl)c3)n2)s1`, the IC50 in assay [1] came to 8080 nM; in assay [2] it was 708 nM.
